Columns and labels:
Type in all cases: cell-based
[1] = target: T1, mouse Otop1 (mOtop1) channels (Mus musculus, UniProt Q80VM9); test: whole-cell patch-clamp, peak currents: current density and "on-cell" analysis; conditions: for effect on mOtop1 current density: 10 μM
T1 sequence (Q80VM9 1-600): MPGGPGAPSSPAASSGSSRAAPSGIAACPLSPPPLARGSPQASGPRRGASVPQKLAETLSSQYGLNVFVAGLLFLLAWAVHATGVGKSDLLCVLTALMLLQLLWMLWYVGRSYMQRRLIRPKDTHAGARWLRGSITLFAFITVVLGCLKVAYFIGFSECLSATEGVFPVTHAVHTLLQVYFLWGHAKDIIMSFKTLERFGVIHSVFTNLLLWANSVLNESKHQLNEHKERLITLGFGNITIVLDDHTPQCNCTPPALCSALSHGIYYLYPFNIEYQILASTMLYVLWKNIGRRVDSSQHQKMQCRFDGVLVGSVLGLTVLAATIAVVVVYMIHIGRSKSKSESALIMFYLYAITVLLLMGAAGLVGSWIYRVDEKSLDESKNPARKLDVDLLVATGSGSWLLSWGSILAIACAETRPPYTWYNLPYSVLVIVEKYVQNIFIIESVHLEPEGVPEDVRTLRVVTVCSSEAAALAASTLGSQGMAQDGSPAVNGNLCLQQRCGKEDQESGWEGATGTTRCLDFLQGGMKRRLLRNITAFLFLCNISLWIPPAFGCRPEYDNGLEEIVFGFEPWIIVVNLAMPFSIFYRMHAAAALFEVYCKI

[2] = target: T1, mouse Otop1 (mOtop1) channels; conditions: 10 μM MFaN; pH 5.5
[3] = target: T1, mouse Otop1 (mOtop1) channels; test: activation time constant; conditions: 10 μM; before or concurrently with pH 5.5 stimulus
[4] = target: T1, mouse Otop1 (mOtop1) channels; test: reversal potential; conditions: 10 μM; pH 5.5; bath NMDG+, Na+, K+ or Cs+
mOtop1 E226A = mOtop1 E226A (Mus musculus, UniProt Q80VM9, E226A); test: patch-clamp, mOtop1 mutant; conditions: 10 μM; pH 5.5
How it was run: (§1)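 Alanine-substituted mOtop1 mutants were co-transfected (2.5 μg channel plus 0.5 μg EGFP plasmid, Lipofectamine 2000) into PAC-knockout HEK293T cells. Whole-cell recording 16–24 h after seeding on PLL coverslips. Pipette (mM): 120 Cs-aspartate, 15 CsCl, 2 Mg-ATP, 5 EGTA, 2.4 CaCl2, 10 HEPES, pH 7.3. Bath (mM): 160 NMDG-Cl, 2 CaCl2, 10 MES, pH 5.5, with 10 μM test compound. Response compared with wild-type mOtop1.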

mOtop1 E229A = mOtop1 E229A (Mus musculus, UniProt Q80VM9, E229A); test: patch-clamp, mOtop1 mutant; conditions: 10 μM; pH 5.5
How it was run: as §1

mOtop1 I239A = mOtop1 I239A (Mus musculus, UniProt Q80VM9, I239A); test: patch-clamp, mOtop1 mutant; conditions: 10 μM; pH 5.5
How it was run: as §1

mOtop1 I241A = mOtop1 I241A (Mus musculus, UniProt Q80VM9, I241A); test: patch-clamp, mOtop1 mutant; conditions: 10 μM; pH 5.5
How it was run: as §1

mOtop1 D245A = mOtop1 D245A (Mus musculus, UniProt Q80VM9, D245A); test: patch-clamp, mOtop1 mutant; conditions: 10 μM; pH 5.5
How it was run: as §1

mOtop1 R554C = mOtop1 R554C (Mus musculus, UniProt Q80VM9, R554C); test: patch-clamp, mOtop1 mutant; conditions: Fig 5G, H
mOtop1 R554E = mOtop1 R554E (Mus musculus, UniProt Q80VM9, R554E); test: patch-clamp, mOtop1 mutant; conditions: Fig 5G, H
mOtop1 R554K = mOtop1 R554K (Mus musculus, UniProt Q80VM9, R554K); test: patch-clamp, mOtop1 mutant; conditions: Fig 5G, H
mOtop1 R554H = mOtop1 R554H (Mus musculus, UniProt Q80VM9, R554H); test: patch-clamp, mOtop1 mutant; conditions: Fig 5G, H
Chain of mOtop1 R554H (Q80VM9 whole entry R554H): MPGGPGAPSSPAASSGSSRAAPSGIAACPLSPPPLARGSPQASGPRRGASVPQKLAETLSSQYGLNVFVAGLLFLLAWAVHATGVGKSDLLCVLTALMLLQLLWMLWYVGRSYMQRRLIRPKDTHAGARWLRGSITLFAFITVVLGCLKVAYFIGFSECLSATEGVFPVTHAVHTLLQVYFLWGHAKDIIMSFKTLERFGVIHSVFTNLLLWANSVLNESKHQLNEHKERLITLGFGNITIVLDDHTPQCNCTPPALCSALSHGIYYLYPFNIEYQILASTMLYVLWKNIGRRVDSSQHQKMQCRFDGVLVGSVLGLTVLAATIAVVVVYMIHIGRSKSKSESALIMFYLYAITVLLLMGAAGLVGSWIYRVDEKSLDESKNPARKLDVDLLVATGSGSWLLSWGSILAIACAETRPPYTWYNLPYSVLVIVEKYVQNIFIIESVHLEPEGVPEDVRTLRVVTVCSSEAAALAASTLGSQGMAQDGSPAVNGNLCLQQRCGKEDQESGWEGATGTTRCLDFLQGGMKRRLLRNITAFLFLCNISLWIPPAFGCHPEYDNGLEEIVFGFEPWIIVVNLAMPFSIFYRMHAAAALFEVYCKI

Chain of mOtop1 E226A (Q80VM9 whole entry E226A): as the sequence (Q80VM9 whole entry R554H) above, with E226A, H554R counted along it
Chain of mOtop1 I241A (Q80VM9 whole entry I241A): as the sequence (Q80VM9 whole entry R554H) above, with I241A, H554R counted along it
Chain of mOtop1 R554K (Q80VM9 whole entry R554K): as the sequence (Q80VM9 whole entry R554H) above, with H554K counted along it
Chain of mOtop1 I239A (Q80VM9 whole entry I239A): as the sequence (Q80VM9 whole entry R554H) above, with I239A, H554R counted along it
Chain of mOtop1 D245A (Q80VM9 whole entry D245A): as the sequence (Q80VM9 whole entry R554H) above, with D245A, H554R counted along it
Chain of mOtop1 R554E (Q80VM9 whole entry R554E): as the sequence (Q80VM9 whole entry R554H) above, with H554E counted along it
Chain of mOtop1 E229A (Q80VM9 whole entry E229A): as the sequence (Q80VM9 whole entry R554H) above, with E229A, H554R counted along it
Chain of mOtop1 R554C (Q80VM9 whole entry R554C): as the sequence (Q80VM9 whole entry R554H) above, with H554C counted along it

EC50 [1]: 9.2 ± 0.6 µM | effect on mOtop1 current density ([1]; pH 5.5, Fig 4A): significantly increased | effect on mOtop1 current density ([1]; pHs ranging from 4.5 to 6.0): significantly increased | effect on inhibition of mOtop1 by Zn2+ [2]: without affecting | effect on the activation rate of mOtop1 channels [3]: had no effect | effect on Vrev of the mOtop1 channel [4]: did not change | response of mutant to MFaN compared to wild-type mOtop1 (mOtop1 E226A): markedly reduced | response of mutant to MFaN compared to wild-type mOtop1 (mOtop1 E229A): significantly enhanced | response of mutant to MFaN compared to wild-type mOtop1 (mOtop1 I239A): markedly reduced | response of mutant to MFaN compared to wild-type mOtop1 (mOtop1 I241A): markedly reduced | response of mutant to MFaN compared to wild-type mOtop1 (mOtop1 D245A): significantly enhanced | effect of mutation on MFaN's potentiation effect vs WT mOtop1 (mOtop1 R554C): eliminated | effect of mutation on MFaN's potentiation effect vs WT mOtop1 (mOtop1 R554E): eliminated | effect of mutation on MFaN's potentiation effect vs WT mOtop1 (mOtop1 R554K): did not affect | effect of mutation on MFaN's potentiation effect vs WT mOtop1 (mOtop1 R554H): reduced
Structure (SMILES): Cc1ccc(C(=O)Nc2ccc3ccccc3c2)o1 [MFaN, 5-methyl-N-2-naphthyl-2-furamide]

Reference: paper PMC11865470 (Communications Biology, 2025)
